{"data": "Results of several laboratories", "target": "Proto-oncogene tyrosine-protein kinase ROS (ROS1, Homo sapiens, UniProt P08922)", "note": "Protocols differ between the studies behind these lines."}
{"Structure (SMILES)": "N#CC1(c2ccccn2)CCN(Cc2cc(C(=O)O)c(=O)n3ccccc23)CC1", "read-out": "cell-free assay", "technique": "competition with immobilised ligand", "tested at": "1 µM", "endpoint": "remaining binding", "result": "90%"}
{"Structure (SMILES)": "Cn1cc(-c2cc(F)cc(N3CCn4c(cc5c4CCCC5)C3=O)c2CO)cc(Nc2ccc(N3CCN(C4COC4)CC3)cn2)c1=O", "read-out": "enzyme activity", "action": "inhibitor", "tested at": "0.1 µM", "endpoint": "inhibition", "result": "10%"}
{"Structure (SMILES)": "COc1ncccc1-c1cnn2ccc(N3CCN(C(=O)OC(C)C)CC3)nc12", "read-out": "binding", "technique": "competition with immobilised ligand", "tested at": "1 µM", "endpoint": "remaining binding", "result": "100%"}
{"Structure (SMILES)": "Cc1nn(C)cc1-c1nc2c(N3CCN(Cc4ccc(Cl)cc4)CC3)c(Cl)cnc2[nH]1", "read-out": "binding", "technique": "competition with immobilised ligand", "tested at": "1 µM", "endpoint": "remaining binding", "result": "100%"}
{"Structure (SMILES)": "C#Cc1n[nH]c2c(-c3cn([C@@H](C)c4ccccn4)c(=O)[nH]c3=O)cc(F)cc12", "read-out": "enzyme activity", "action": "inhibitor", "tested at": "0.1 µM", "endpoint": "inhibition", "result": "5.1%"}
{"Structure (SMILES)": "Cn1cncc1[C@](O)(COc1ccc(C#N)cc1-c1ccc(OC(F)(F)F)cc1)c1ccc(C#N)cc1", "read-out": "cell-free assay", "technique": "competition with immobilised ligand", "tested at": "1 µM", "endpoint": "remaining binding", "result": "89%"}
{"Structure (SMILES)": "O=c1[nH]c2ccccc2n1C1CCN(Cc2ccc(-c3[nH]c4cc5ncnc5cc4nc3-c3ccccc3)cc2)CC1", "read-out": "cell-free assay", "tested at": "0.5 µM", "endpoint": "remaining signal", "result": "101%"}
{"Structure (SMILES)": "Nc1ncc(-c2nc(N3CCOCC3)nc(N3CCOCC3)n2)c(C(F)F)n1", "read-out": "binding", "technique": "competition with immobilised ligand", "tested at": "10 µM", "endpoint": "remaining binding", "result": "54%"}
